# Bioassay records deposited in PubChem by several laboratories.
# aDG glyco up: activators of alpha-DG glycosylation, primary screen, uHTS, Pro5-aDG cells, AlphaScreen; alpha-DG glycosylation AlphaScreen (IIH6); 0% Pro5, 100% B10-LARGE cell signal; activation, % at 10 µM; 0.22% of 360,000 active;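 active = activation of at least 8% versus controls, or a plate z-score of at least 8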;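 note: Pro5 are CHO cells carrying HIG-tagged alpha-DG that lacks glycosylation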
# procasp3 activ: activators of human procaspase-3 D3A mutant, primary screen, biochemical, absorbance, PC-3 D3A mutant, single concentration; Caspase-3 (Homo sapiens), P42574; recombinant procaspase-3 D3A, Ac-DEVD-pNA absorbance 405 nm; activation, % at 8.5 µM; 0.11% of 330,000 active; AID 463141, 2010;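 active = activation above the mean of all tested compounds plus 3 SD, cut at about 21% in these data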;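 note: 0% = DMSO alone and 100% = DMSO wells spiked with extra 5 µM PC-3 D3A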
# Target sequence (P42574 whole entry D9A/D28A/D175A): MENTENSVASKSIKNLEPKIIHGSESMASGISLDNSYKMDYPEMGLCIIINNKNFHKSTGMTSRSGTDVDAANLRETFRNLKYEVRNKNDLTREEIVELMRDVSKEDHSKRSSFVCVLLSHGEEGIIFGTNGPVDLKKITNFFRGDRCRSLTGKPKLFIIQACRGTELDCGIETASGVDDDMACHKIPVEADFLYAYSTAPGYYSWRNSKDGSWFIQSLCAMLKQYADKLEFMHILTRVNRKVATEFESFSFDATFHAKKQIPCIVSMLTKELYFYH
#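 Assay system: Procaspase-3 D3A mutant, all three cleavage aspartates alanine. Buffer or medium: Zinc-free HEPES saline buffer with Triton X-100. Times: 1 h compound preincubation, 2 h substrate hydrolysis at 25 °C. Measured by: 405 nm absorbance of p-nitroaniline, reads at 0 and 120 min. Read-out basis: percent activation relative to control range. Replicates: singlicate.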
# procasp7 counter: procaspase-7 activators, primary screen, counter-screen for procaspase-3 activator project, biochemical, absorbance, HTS, human; Caspase-7 (Homo sapiens), P55210; recombinant procaspase-7, Ac-DEVD-pNA absorbance 405 nm; D23A/D198A/D206A triple mutant, cannot self-cleave; scale: DMSO 0, 5 µM enzyme 100; activation, % at 8.5 µM; 0.093% of 330,000 active; AID 463210, 2010;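 active = percent activation above the screen-wide mean plus 3 SD, cut at about 25% in these data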
# Target sequence (P55210 whole entry D23A/D198A/D206A): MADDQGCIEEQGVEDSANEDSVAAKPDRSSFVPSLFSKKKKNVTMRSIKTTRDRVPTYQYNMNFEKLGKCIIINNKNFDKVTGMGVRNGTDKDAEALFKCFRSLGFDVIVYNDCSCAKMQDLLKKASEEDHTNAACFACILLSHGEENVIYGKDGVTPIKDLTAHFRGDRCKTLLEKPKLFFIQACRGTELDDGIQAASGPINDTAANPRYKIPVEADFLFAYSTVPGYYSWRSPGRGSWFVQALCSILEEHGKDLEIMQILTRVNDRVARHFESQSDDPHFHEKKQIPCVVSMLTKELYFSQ
#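 Assay system: Uncleavable procaspase-7 mutant enzyme | Input: 2 µM procaspase-7 mutant as dispensed | Timing: 1 h compound preincubation, 2 h substrate cleavage, 25 °C | Repeats: One well per compound | Control set: DMSO wells as 0%, DMSO with 5 µM added PC-7 as 100% | Technique: Epi-absorbance of released pNA at 405 nm, two timepoints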
# MPTP inh: mitochondrial permeability transition pore inhibitors, primary screen, biochemical, isolated mouse mitochondria, absorbance | Ca2+ swelling absorbance, 30 min | inhibition, % at 10 µM | AID 602449, 2012 | 1.4% of 360,000 active;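 active = inhibition of 50% or more, scaled per plate between neutral and stimulator controls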;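 note: 0% = DMSO wells given calcium and 100% = 1 mM EGTA wells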
# NR3A LBD binder: binders of NR3A ligand-binding domain, primary screen, biophysical, differential scanning fluorimetry, uHTS. Glutamate receptor ionotropic, NMDA 3A (GRIN3A) ligand-binding domain. NR3A LBD differential scanning fluorimetry, Tm shift; 0% = protein alone, 100% = glycine-bound protein. Tm shift relative to glycine control, % at 25 µM. 2.5% of 340,000 active. AID 1259313, 2017;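 active = melting temperature shift of at least 10% of the positive control shift, at one fixed dose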
# An asterisk follows results filed as active; x = not tested or not shown. Compounds with a hit are over-represented: about 3.7% of the library has one in this group of screens.
SMILES,aDG glyco up,procasp3 activ,procasp7 counter,MPTP inh,NR3A LBD binder
CCCc1cc(=O)oc2c(C)c(OC3CCCCC3=O)ccc12 (stereo unspecified),0,x,x,0,0
COc1ccc(CN2CC[C@@H](N3CCOCC3)[C@H](O)C2)cc1F,0,-2,3,-1,1
CCOc1ccc(S(=O)(=O)N2CCOCC2)cc1NC(=O)CSCC(=O)Nc1ccc(C)cc1,0,-7,3,-1,11*
O=C(Nc1ccc(Cl)cc1)N1CCN(c2ccc3nnc(-c4ccc(F)cc4)n3n2)CC1,1,3,6,18,27*
CC(C)NC(=O)N(C)C[C@H]1Oc2ccc(NC(=O)CCC(F)(F)F)cc2C(=O)N([C@H](C)CO)C[C@@H]1C,0,-3,0,0,13*
Cc1cccc(CN2CCN(C3CN(Cc4ccc(F)cc4)S(=O)(=O)C3)CC2)c1 (stereo unspecified),0,x,x,0,x
CCOc1ccc(NC(=O)CC2C(=O)N(C)C(=S)N2Cc2ccco2)cc1 (stereo unspecified),0,1,4,0,17*
COc1cc2c(cc1NC(=O)Nc1ccccc1)oc1ccccc12,0,3,0,3,16*
Cc1ccc2nc(-c3ccc(NC(=S)NCCC(C)C)cc3)sc2c1,0,1,-2,4,24*
C=CCNC(=O)c1ccccc1NC(=O)c1ccc(Cl)c(S(=O)(=O)Nc2ccccc2)c1,0,0,10,4,14*
CC(=O)C(Cc1ccccc1)NC(=O)COC(=O)c1cc(S(=O)(=O)N2CCOCC2)ccc1F (stereo unspecified),0,x,x,0,x
Cc1ccc(-c2nc(=O)[nH]c3ccccc23)cc1,0,6,-1,1,-1
COc1ccc(C(N)=O)c(OCC(=O)Nc2cc(C)on2)c1,0,4,8,0,15*
CCC(=O)N1CCN(c2ccc(NC(=S)NC(=O)COc3ccccc3)cc2)CC1,0,5,3,13,0
O=C(COc1cc(Cl)c(Cl)cc1Cl)NC(=O)Nc1ccc2c(c1)OCCO2,0,2,10,1,19*
Cc1ccc2c(c1)C1(C)C(C(C)(C)N2C=O)C1(Cl)Cl (stereo unspecified),0,-6,0,1,1
CCCCCCC1CC(=O)NC(=O)N1 (stereo unspecified),0,-2,11,1,14*
CCOC(=O)Cc1csc(NC(=O)NC2(C(F)(F)F)Oc3ccc(Cl)cc3O2)n1 (stereo unspecified),0,-7,-2,7,-2
O=C(NCc1ccncc1)c1csc([C@@H]2C[C@H](O)[C@@H](CO)O2)n1,0,x,x,0,x
CCOc1ccc2nc(SCC(=O)c3ccc(C)s3)sc2c1,0,2,-3,1,-7
COc1ccc(-c2nn(-c3ccccc3)cc2/C=N/NC(N)=S)cc1OC,0,-8,-3,0,19*
Cc1ccc(-c2cc(C(=O)N/N=C/c3ccc(F)cc3)n[nH]2)o1,0,3,3,-1,31*
CCOc1ccc(NC(=O)COC(=O)Cc2ccsc2)cc1,0,1,-1,0,34*
COCCN1C[C@@H](CO)O[C@@H](n2cnc3c(NC(C)C)ncnc32)C1,0,x,x,-1,x
O=C(N/N=C/c1c[nH]c2ccc(Br)cc12)c1ccc2c(c1)OCO2,0,7,-1,0,31*
SMILES,aDG glyco up,procasp3 activ,procasp7 counter,MPTP inh,NR3A LBD binder
Cc1ccc(S(=O)(=O)N2CCN(C(=O)COC(=O)COc3ccc(Cl)cc3C)CC2)c(C)c1,0,x,x,-1,-6
CCN(CC)CCCN1CC(O)=C(c2nc3ccccc3s2)C1=N,0,0,9,0,18*
CC(C)CC1NC(=O)N(CC(=O)Nc2ccc(OC(F)F)cc2)C1=O (stereo unspecified),0,x,x,0,27*
COC(=O)C(C(=O)OC)C(CC(=O)c1ccc(Br)cc1)c1ccccc1 (stereo unspecified),0,x,x,1,-2
CCCNC(=O)c1cc(C2CCCCN2C(=O)c2ccc(OC)cc2)on1 (stereo unspecified),0,x,x,-1,x
CCO[C@H]1OC(C(=O)O)=C[C@@H](c2cn(C(C)=O)c3ccccc23)[C@@H]1CCCO,0,8,-4,-2,13*
Cc1c(Cl)cccc1NC(=O)COC(=O)CCc1nc2ccccc2n1-c1ccccc1,0,-1,5,2,25*
Cc1cc(C)c(C#N)c(SCCS(=O)(=O)Cc2ccc(Cl)cc2)n1,0,7,3,-4,18*
CC(=O)Nc1ccc(S(=O)(=O)Nc2nc3ccccc3nc2Nc2ccc3ccccc3c2)cc1,0,-5,-6,5,34*
O=C(Nc1cccc(-c2nc3ccccc3s2)c1)c1cccs1,0,-1,8,18,12*
COc1ccc(Br)cc1/C=C/C(=O)Nc1ccc2ccccc2c1,0,0,1,21,15*
O=C(COC(=O)C1(c2ccccc2F)CCCC1)N1CCNC1=O,0,x,x,0,-2
Cc1ccc(Nc2cc(C)nc(-c3ccccc3O)n2)cc1,0,14,5,29,7
O=C(CSc1n[nH]c(-c2cccnc2)n1)Nc1ccc(Br)cc1,0,-7,-8,1,5
COCCn1c(=NC(C)=O)sc2cc([N+](=O)[O-])ccc21,0,5,6,2,27*
Cc1ccc(-c2[nH]nc(N)c2N=Nc2ccccc2C)cc1,0,-13,5,12,44*
COc1ccc(/C=C/C(=O)Nc2ccc(S(=O)(=O)N3CCOCC3)cc2)c(OC)c1,0,1,10,-1,25*
O=[N+]([O-])c1cc([N+](=O)[O-])c(Oc2cc(Cl)cc(Cl)c2)cc1NN1CCCCC1,0,2,-2,1,-4
Cc1ccc(-c2cc(C(=O)N/N=C/C(Br)=C/c3ccccc3)n[nH]2)o1,0,-5,0,0,29*
Brc1ccc(-c2ccc(/C=N/Nc3nc4ccccc4[nH]3)o2)cc1,4,-29,-24,6,31*
CC(=O)Nc1ccc(NC(=O)CN(c2ccc(C34CC5CC(CC(C5)C3)C4)cc2)S(C)(=O)=O)cc1,1,3,5,-2,-1
CC(=O)Nc1cccc(NC(=O)CSc2ccc(C(F)(F)F)cc2[N+](=O)[O-])c1,0,9,-8,4,1
